Source: ChEMBL document CHEMBL1687916, “Non-nucleoside inhibitors of human adenosine kinase: synthesis, molecular modeling, and biological studies” (J Med Chem, 2011)
Active and inactive are the calls of the source. The rule behind the calls is not given here.

Tests used:
Adenosine kinase = Adenosine kinase (Homo sapiens, UniProt P55263); assay: Inhibition of human adenosine kinase; conditions: read-out: IC50
HeLa S3 [1] = assay: Inhibition of DNA syntheses in human HeLaS3 cells assessed as [3H]thymidine incorporation at 10 uM after 40 mins by scintillation counter; type: functional, cell-based
How it was run: (§1)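 HeLaS-3 cells grown in DMEM with fetal calf serum, trypsinized, and resuspended at 10^6 cells/mL in serum-free DMEM at 37 C with 0, 10 or 50 μM compound plus 5 μCi [3H]thymidine (25 Ci/mmol) or [3H]uridine (22 Ci/mmol). Samples at 0-40 min were spotted on GF/C filters, washed in 5% TCA and ethanol, and acid-precipitable radioactivity counted. Mean of three determinations.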

HeLa S3 [2] = assay: Inhibition of DNA syntheses in human HeLaS3 cells assessed as [3H]thymidine incorporation at 50 uM after 40 mins by scintillation counter; type: functional, cell-based; how it was run: as §1
HeLa S3 [3] = assay: Inhibition of RNA syntheses in human HeLaS3 cells assessed as inhibition of [3H]uridine incorporation after 40 mins by scintillation counter; type: functional, cell-based; how it was run: as §1
[4] = Cellular permeability in human HeLaS3 cells assessed as level of [3H]AMP produced at 2.5 to 25 uM by scintillation counter; type: ADME, cell-based; conditions: hela s3, 25 µM
How it was run: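 HeLaS-3 cells grown in DMEM with fetal calf serum at 37 C, trypsinized, then resuspended at 10^6 cells/mL in serum-free DMEM with compound and 3 μCi [3H]Ado (25 Ci/mmol) at 37 C. Samples taken at 0, 10, 20, 30 and 40 min were spotted on DE-81 filters and washed. [3H]AMP was measured by scintillation counting. Mean of three determinations.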

K562 [5] = assay: Growth inhibition of human K562 cells after 7 days by Burker cell counter; type: functional; conditions: K562, 168 h
How it was run: (§2)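 K562 cells in RPMI 1640 with 10% fetal calf serum, seeded at 5000 cells/mL and held 15 h at 37 C in 5% CO2. Serial compound dilutions were added and cells incubated 7 days. Aliquots were mixed with 0.5% trypan blue; unstained and blue cells were counted on a Bürker chamber. Triplicate points, each count averaged from four determinations.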

K562 [6] = assay: Cytotoxicity against human K562 cells assessed as dead cells after 7 days by Burker cell counter; type: functional, cell-based; how it was run: as §2
HeLa S3 [7] = assay: Cytostatic activity against human HeLaS3 cells at 40 uM after 24 to 48 hrs compound added for every 24 hrs; type: functional, cell-based
How it was run: (§3)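 Cells (8 × 10^4) grown at 37 C in DMEM with 10% fetal calf serum, 5 mM L-glutamine and 50 μg/mL gentamycin, with or without 40 μM compound for 3 days. Medium and compound were replaced daily. Cultures were counted every day after trypsinization.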

Homo sapiens = species on record: Homo sapiens; assay: Cytostatic activity against human Cen3tel cells at 40 uM after 24 to 48 hrs compound added for every 24 hrs; type: functional, cell-based; how it was run: as §3
[8] = Metabolic stability of the compound in human HeLaS3 cell crude extract assessed as compound degradation measured upto 20 hrs pretreated at 40 uM for 3 days; type: ADME, cell-based; conditions: hela s3, 20 h
How it was run: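 HeLaS-3 cells cultured 3 days with 40 μM compound added fresh every 24 h; crude extract prepared by hypotonic Hepes buffer lysis, dounce homogenization and 10000g spin. Compound (1 mM) was incubated in extract at 37 C for 0, 1, 5 and 20 h, then lyophilized and extracted twice with cold MeOH. Remaining compound was quantified by reverse-phase HPLC.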

HL-60 [9] = assay: Cytotoxicity against human HL60 cells after 72 hrs; type: functional, cell-based; conditions: HL-60, 72 h
How it was run: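 HL-60 cells (40 000/well) in RPMI-1640 with 10% FBS and penicillin/streptomycin, seeded for 24 h, then exposed to vehicle (0.1% DMSO) or a concentration range for 72 h. AlamarBlue (10% v/v) was added for 4.5 h at 37 C and fluorescence read at ex 544/em 590 nm. Viability is relative to vehicle control; IC50 from dose-response curves; three independent experiments.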

HL-60 [10] = assay: Induction of apoptosis in human HL60 cells assessed as DNA content at 50 uM after 24 hrs by flow cytometry relative to vehicle-treated control; type: functional
How it was run: (§4)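 HL-60 cells treated with vehicle (0.1% DMSO) or 25-100 μM compound for 24, 48 or 72 h, harvested by centrifugation, PI-stained for 30 min at 37 C in the dark, and analysed by flow cytometry (10 000 gated events). Cells with under 2N DNA content were scored apoptotic. Three independent experiments.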

HL-60 [11] = assay: Induction of apoptosis in human HL60 cells assessed as DNA content at 100 uM after 24 hrs by flow cytometry relative to vehicle-treated; type: functional; how it was run: as §4
HL-60 [12] = assay: Induction of apoptosis in human HL60 cells assessed as DNA content at 100 uM after 48 hrs by flow cytometry relative to vehicle-treated; type: functional; how it was run: as §4
[13] = target: T1, Adenosine deaminase (Bos taurus) (UniProt P56658); assay: Inhibition of bovine ADA at 100 uM by spectrophotometric analysis
T1 sequence (whole entry): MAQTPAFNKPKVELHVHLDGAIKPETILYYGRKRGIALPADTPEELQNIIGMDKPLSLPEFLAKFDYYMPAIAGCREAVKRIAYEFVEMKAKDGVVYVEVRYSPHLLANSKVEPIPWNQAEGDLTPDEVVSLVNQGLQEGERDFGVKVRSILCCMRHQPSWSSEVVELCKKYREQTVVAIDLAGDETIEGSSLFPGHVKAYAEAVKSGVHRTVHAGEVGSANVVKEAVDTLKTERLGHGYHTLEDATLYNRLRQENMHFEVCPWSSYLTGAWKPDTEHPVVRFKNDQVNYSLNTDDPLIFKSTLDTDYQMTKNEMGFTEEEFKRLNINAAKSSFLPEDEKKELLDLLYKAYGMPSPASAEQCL
How it was run: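 Adenosine deaminase assayed at 30 C with 50 μM Ado, 50 mM potassium phosphate pH 7.2 and 0.3 nM enzyme. Deamination was followed as A262 change over 2 min. Compound tested at 100 μM, with DMSO at most 4% final and a substrate-free blank. Percent inhibition from two determinations in triplicate.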

NIH3T3 = assay: Cytotoxicity against mouse 3T3 cells by phenyltetrazolium bromide assay; type: functional, cell-based
How it was run: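 Murine 3T3 fibroblasts; proliferation measured by MTT assay, with IC50 reported. Each value is the mean of three determinations; Student's t test, p < 0.05.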

HeLa S3 (Homo sapiens) [14] = assay: Growth inhibition of human HeLaS-3 cells pretreated for 2 days measured after 24 hrs of compound wash out by Burker cell counter
HeLa S3 (Homo sapiens) [15] = assay: Growth inhibition of human HeLaS-3 cells pretreated for 2 days measured after 2 days of compound wash out by Burker cell counter

Chain of Adenosine kinase (P55263 whole entry): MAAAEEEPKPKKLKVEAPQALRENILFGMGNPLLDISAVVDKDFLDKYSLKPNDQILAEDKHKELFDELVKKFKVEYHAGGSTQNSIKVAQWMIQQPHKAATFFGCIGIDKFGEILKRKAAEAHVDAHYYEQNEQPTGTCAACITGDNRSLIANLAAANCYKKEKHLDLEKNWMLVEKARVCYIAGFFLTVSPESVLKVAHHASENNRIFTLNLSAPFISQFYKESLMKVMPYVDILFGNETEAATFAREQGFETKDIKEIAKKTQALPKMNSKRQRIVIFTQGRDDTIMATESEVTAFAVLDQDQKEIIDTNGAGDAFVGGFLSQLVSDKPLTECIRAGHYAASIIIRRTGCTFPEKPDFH

Q: Which IC50 (Adenosine kinase) does the source give for CCC1(c2ccc(CSc3ccccc3)cc2)Oc2ccccc2-n2cccc2C1=O (racemic) here?
A: 1.2 µM

Q: And the Activity (HeLa S3 [1])?
A: inactive

Q: What about the Activity (HeLa S3 [2]) of the same compound?
A: inactive

Q: And the IC50 (HeLa S3 [3])?
A: 50 µM

Q: And the Drug uptake [4]?
A: Active

Q: What about the GI50 (K562 [5]) of the same compound?
A: 1 µM

Q: What about the Activity (K562 [6]) of the same compound?
A: Not toxic

Q: And the Activity (HeLa S3 [7])?
A: inactive

Q: What about the Activity (Homo sapiens) of the same compound?
A: inactive

Q: What about the Stability [8] of the same compound?
A: Stable

Q: And the IC50 (HL-60 [9])?
A: 34.2 µM

Q: What about the Activity (HL-60 [10]) of the same compound?
A: 44%

Q: What about the Activity (HL-60 [11]) of the same compound?
A: 70%

Q: And the Activity (HL-60 [12])?
A: 90%

Q: And the inhibition [13]?
A: 15%

Q: And the IC50 (NIH3T3)?
A: 118 µM

Q: And the “growth inhibition (GI)” value (HeLa S3 (Homo sapiens) [14])?
A: Active

Q: And the “growth inhibition (GI)” value (HeLa S3 (Homo sapiens) [15])?
A: inactive
